Measurements from article PMC4269301 (International journal of peptide research and therapeutics, 2014).

What was measured:
[1] = test system: GRK site pS-(355,356) of the β2AR in WT-β2AR cells; test: Intact-cell GRK site phosphorylation of the β2AR; type: cell-based; conditions: 100 μM, 20 min pretreatment, 20 nM ISO
adenylyl cyclase (AC) = test: Adenylyl cyclase activity in membranes from WT-β2AR cells; type: biochemical; conditions: 100 μM peptide, 10 min, 30 °C
[2] = test system: PKA site pS-262 of the β2AR in WT-β2AR cells; test: Intact-cell PKA site phosphorylation of the β2AR; type: cell-based; conditions: 100 μM, 20 min pretreatment, 20 nM ISO
How it was run: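 HEK293 cells stably expressing FLAG-β2AR (2–4 pmol/mg) on poly-L-lysine; 20 min with 100 μM TAT-tagged peptide, TAT or DMSO, then 20 nM ISO in 0.1 mM ascorbate/1 mM thiourea pH 7, or carrier, 5 min at 37 °C. Lysates on 12 % SDS-PAGE, immunoblot anti-pS262, reprobed anti-C-tail for normalisation. ≥4 experiments in duplicate, % of control.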

## CC(=O)NCC(=O)N[C@@H](CCCNC(=N)N)C(=O)N[C@@H](CCCCN)C(=O)N[C@@H](CCCCN)C(=O)N[C@@H](CCCNC(=N)N)C(=O)N[C@@H](CCCNC(=N)N)C(=O)N[C@@H](CCC(N)=O)C(=O)N[C@@H](CCCNC(=N)N)C(=O)N[C@@H](CCCNC(=N)N)C(=O)N[C@@H](CCCNC(=N)N)C(=O)N1CCC[C@H]1C(=O)N1CCC[C@H]1C(=O)N[C@@H](CCC(N)=O)C(N)=O [TAT]
[1]
  Effect on GRK phosphorylation of β2AR in intact cells: did not inhibit
Adenylyl cyclase (AC); 1 μM ISO
  Effect on ISO-stimulated AC activity: without effect
Adenylyl cyclase (AC); 20 μM FSK
  Effect on FSK-stimulated AC activity: without effect
[2]
  Effect on PKA site (S262) phosphorylation of the β2AR in intact cells: did not inhibit
